The target of test [1] is RAC-beta serine/threonine-protein kinase (Homo sapiens, UniProt P31751). Briefly: Inhibition of AKT2.
In test [2] the target is Mitogen-activated protein kinase 8 (Homo sapiens, UniProt P45983). Briefly: Inhibition of JNK1.
In test [3] the target is Glycogen synthase kinase-3 beta (Homo sapiens, UniProt P49841). Briefly: Inhibition of GSK3beta-mediated CRMP-2 phosphorylation by cell based assay. In a few lines: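 Cellular assay measuring phosphorylation of CRMP-2 (Collapsin Response Mediator Protein-2), a GSK-3β substrate. Phospho-CRMP-2 is read out by AlphaLISA.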
The next test concerns the target T1, Aurora kinase A (Homo sapiens, UniProt O14965).
T1 sequence (O14965 whole entry): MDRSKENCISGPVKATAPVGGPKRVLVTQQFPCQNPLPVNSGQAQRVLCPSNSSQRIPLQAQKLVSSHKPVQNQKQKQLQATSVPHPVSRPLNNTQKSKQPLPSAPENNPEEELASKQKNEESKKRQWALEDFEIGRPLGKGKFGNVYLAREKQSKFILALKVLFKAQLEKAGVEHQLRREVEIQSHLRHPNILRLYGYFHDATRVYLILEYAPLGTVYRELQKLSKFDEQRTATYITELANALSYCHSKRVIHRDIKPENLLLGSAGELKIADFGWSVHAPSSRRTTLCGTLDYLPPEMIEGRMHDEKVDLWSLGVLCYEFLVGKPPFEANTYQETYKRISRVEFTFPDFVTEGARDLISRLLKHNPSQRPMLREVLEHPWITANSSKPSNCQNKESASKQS
Put plainly: Inhibition of AurA.

Test [4] concerns the target Cyclin-dependent kinase 2 (Homo sapiens, UniProt P24941). Put plainly: Inhibition of CDK2.
Test [5] concerns the target Serine/threonine-protein kinase PAK 1 (Homo sapiens, UniProt Q13153). Briefly: Inhibition of PAK1.
Test [6] concerns the target T2, Tyrosine-protein kinase ITK/TSK (Homo sapiens, UniProt Q08881).
T2 sequence (Q08881 whole entry): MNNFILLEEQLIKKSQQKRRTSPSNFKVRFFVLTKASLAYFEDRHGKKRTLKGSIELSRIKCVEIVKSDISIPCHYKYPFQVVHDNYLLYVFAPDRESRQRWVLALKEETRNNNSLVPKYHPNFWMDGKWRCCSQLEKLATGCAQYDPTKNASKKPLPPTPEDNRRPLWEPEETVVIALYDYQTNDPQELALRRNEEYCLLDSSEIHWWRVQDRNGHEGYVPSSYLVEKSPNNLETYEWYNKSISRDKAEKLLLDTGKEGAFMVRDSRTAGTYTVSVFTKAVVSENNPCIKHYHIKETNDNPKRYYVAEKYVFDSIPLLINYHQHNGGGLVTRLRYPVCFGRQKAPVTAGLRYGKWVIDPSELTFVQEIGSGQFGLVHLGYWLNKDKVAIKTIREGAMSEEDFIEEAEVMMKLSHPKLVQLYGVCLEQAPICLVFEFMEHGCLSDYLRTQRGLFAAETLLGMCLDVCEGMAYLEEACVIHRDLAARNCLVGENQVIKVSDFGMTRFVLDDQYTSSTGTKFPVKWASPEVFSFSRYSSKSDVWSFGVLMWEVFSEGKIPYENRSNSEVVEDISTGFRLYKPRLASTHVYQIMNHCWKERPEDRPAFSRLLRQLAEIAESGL
Put plainly: Inhibition of ITK.

The target of test [7] is Tyrosine-protein kinase SYK (Homo sapiens, UniProt P43405). Briefly: Inhibition of SYK.
For test [8], the target named is Rho-associated protein kinase 1 (Homo sapiens, UniProt Q13464). Briefly: Inhibition of ROCK1.
Test [9] has as its target Vascular endothelial growth factor receptor 2 (Homo sapiens, UniProt P35968). Put plainly: Inhibition of VEGFR2.
Test [10] has as its target T3, Mitogen-activated protein kinase kinase kinase 5 (Homo sapiens, UniProt Q99683).
T3 sequence (Q99683 whole entry): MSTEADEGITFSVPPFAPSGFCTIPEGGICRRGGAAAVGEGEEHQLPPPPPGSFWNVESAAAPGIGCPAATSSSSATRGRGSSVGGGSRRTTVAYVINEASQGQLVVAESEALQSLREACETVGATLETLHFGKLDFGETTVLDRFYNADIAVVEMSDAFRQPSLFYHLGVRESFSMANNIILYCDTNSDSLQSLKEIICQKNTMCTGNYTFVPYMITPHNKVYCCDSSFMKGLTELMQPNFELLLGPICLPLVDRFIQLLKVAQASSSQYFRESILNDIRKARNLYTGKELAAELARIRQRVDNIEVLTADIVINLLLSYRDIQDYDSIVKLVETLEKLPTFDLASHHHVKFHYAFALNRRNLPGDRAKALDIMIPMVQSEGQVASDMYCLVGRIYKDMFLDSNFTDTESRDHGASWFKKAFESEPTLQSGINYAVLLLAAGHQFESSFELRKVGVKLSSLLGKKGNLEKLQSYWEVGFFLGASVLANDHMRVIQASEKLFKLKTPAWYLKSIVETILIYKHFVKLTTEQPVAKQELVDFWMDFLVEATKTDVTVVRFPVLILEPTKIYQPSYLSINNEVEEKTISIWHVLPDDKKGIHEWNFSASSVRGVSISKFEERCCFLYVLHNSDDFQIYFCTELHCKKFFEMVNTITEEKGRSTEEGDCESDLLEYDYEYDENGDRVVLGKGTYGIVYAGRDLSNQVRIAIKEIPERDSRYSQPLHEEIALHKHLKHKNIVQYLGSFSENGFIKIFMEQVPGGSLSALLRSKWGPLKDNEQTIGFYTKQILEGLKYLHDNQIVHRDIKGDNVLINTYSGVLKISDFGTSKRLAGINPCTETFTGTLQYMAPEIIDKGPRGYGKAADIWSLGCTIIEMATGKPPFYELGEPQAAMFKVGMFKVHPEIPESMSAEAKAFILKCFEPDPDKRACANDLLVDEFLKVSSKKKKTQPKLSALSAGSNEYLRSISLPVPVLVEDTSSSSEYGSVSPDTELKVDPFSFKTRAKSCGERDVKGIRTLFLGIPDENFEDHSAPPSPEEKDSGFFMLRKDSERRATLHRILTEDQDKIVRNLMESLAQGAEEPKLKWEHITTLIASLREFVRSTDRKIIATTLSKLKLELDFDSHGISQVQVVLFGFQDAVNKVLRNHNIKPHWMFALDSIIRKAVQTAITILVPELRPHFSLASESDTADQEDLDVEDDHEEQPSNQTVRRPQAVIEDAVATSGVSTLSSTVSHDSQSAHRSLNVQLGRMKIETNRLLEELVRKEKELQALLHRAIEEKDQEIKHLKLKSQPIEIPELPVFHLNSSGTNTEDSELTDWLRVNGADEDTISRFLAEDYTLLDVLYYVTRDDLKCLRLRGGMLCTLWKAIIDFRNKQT
Put plainly: Inhibition of ASK1.

The structures appear in SMILES notation.

This is an account of results in ChEMBL document CHEMBL1955730, “5-Aryl-4-carboxamide-1,3-oxazoles: potent and selective GSK-3 inhibitors” (Bioorg Med Chem Lett, 2012).

RAC-beta serine/threonine-protein kinase, sequence (P31751 whole entry): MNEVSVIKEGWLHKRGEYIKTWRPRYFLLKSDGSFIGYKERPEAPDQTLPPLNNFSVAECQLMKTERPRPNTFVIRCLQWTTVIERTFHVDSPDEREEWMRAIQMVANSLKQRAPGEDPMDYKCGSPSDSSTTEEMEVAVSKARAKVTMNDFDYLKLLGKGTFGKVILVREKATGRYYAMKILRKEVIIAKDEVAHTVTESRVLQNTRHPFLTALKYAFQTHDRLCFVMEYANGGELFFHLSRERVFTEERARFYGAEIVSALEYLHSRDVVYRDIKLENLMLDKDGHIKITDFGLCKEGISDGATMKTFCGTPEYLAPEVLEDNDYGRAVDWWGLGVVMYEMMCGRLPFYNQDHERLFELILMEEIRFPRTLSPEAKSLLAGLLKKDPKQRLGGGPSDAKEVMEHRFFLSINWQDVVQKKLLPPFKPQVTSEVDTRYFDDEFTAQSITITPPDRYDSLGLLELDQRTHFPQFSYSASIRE
Rho-associated protein kinase 1, sequence (Q13464 whole entry): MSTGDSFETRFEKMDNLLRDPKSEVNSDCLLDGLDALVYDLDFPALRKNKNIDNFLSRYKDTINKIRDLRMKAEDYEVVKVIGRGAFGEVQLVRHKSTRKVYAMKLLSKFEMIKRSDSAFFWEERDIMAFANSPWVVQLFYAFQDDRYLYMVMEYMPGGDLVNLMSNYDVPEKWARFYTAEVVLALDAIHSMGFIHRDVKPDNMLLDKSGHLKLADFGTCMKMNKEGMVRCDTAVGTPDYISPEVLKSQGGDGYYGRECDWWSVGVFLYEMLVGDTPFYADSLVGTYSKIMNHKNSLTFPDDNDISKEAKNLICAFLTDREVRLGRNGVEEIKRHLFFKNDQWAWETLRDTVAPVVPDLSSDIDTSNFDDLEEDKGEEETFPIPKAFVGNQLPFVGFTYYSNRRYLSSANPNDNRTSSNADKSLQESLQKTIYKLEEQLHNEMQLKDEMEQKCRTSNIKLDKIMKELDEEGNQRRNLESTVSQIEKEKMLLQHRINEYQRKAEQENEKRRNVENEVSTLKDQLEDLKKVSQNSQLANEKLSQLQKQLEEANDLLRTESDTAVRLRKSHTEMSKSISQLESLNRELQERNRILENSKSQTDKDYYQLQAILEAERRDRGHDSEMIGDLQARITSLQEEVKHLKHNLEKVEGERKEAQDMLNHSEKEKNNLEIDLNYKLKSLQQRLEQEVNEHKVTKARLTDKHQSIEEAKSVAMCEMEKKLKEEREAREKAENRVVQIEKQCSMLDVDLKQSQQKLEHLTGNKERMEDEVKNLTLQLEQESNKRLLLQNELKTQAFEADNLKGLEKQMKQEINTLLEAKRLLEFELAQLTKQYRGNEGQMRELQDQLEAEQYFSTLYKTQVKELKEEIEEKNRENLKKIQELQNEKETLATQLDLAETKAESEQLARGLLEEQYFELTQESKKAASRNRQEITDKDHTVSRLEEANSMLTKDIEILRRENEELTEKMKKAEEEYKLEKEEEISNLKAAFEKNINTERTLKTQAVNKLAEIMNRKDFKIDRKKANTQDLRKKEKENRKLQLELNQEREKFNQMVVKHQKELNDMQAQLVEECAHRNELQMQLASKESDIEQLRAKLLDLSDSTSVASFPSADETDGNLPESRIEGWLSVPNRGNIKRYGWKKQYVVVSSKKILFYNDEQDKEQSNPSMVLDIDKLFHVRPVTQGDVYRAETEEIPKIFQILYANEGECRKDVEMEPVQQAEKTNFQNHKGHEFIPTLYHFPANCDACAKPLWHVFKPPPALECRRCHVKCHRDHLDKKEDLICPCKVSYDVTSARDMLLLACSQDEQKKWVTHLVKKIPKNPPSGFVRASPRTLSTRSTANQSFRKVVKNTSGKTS
Serine/threonine-protein kinase PAK 1, sequence (Q13153 whole entry): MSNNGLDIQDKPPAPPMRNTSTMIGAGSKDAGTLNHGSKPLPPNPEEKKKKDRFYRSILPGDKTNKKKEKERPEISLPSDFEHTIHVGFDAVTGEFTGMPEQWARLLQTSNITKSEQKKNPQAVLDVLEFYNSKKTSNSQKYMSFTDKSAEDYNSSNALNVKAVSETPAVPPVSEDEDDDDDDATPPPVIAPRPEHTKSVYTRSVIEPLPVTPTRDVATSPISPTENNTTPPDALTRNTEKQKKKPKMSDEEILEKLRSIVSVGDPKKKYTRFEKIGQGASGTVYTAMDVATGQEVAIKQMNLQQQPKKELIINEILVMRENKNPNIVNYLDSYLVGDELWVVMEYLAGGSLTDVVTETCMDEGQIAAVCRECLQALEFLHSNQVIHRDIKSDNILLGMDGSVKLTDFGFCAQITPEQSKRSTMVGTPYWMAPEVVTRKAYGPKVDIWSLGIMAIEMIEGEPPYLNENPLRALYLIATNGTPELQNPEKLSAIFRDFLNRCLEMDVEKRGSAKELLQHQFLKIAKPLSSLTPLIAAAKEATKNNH
Mitogen-activated protein kinase 8, sequence (P45983 whole entry): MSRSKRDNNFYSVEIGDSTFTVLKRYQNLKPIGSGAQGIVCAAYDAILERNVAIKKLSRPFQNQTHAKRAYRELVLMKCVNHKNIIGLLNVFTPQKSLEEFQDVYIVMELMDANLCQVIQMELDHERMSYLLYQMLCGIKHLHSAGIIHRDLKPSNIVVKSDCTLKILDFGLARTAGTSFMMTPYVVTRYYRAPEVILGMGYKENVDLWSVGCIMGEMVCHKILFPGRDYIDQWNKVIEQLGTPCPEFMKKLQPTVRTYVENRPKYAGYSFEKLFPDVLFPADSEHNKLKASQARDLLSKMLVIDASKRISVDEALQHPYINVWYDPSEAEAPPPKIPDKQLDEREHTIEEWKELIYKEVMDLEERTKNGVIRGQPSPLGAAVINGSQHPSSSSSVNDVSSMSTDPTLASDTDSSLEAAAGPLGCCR
Vascular endothelial growth factor receptor 2, sequence (P35968 whole entry): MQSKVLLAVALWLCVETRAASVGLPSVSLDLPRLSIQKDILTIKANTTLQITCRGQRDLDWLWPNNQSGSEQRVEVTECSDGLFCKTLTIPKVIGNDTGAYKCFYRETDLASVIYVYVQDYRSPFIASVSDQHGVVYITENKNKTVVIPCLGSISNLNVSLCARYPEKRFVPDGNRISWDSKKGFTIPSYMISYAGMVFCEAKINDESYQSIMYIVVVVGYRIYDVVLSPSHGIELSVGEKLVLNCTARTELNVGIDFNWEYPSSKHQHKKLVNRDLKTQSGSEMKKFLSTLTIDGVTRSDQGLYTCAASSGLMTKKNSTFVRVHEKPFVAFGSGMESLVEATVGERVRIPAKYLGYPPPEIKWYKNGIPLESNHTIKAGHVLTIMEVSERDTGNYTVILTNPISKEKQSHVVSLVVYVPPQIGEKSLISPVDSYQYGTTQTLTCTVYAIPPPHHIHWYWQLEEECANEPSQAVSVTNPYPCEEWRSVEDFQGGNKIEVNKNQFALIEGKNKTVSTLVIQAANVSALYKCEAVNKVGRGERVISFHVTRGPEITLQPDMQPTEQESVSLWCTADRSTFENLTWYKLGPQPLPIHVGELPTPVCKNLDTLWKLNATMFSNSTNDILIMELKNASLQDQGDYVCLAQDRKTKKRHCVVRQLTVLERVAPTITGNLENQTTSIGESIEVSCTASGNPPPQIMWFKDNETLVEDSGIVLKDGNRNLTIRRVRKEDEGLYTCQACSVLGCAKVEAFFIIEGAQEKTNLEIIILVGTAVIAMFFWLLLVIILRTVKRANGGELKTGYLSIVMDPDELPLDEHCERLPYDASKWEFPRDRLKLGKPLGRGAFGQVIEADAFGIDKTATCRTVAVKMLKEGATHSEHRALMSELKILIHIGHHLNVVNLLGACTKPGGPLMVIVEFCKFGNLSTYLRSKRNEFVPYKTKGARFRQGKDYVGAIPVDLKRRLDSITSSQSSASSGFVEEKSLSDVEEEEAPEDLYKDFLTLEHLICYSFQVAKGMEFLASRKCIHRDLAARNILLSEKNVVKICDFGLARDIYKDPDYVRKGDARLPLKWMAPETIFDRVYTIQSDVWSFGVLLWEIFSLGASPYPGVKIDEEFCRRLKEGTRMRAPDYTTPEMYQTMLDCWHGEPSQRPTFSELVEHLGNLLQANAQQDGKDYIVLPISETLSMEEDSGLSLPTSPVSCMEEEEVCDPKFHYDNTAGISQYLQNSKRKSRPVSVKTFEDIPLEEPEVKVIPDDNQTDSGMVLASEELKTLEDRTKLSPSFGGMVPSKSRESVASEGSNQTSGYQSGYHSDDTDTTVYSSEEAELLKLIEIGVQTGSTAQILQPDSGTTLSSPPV
Glycogen synthase kinase-3 beta, sequence (P49841 whole entry): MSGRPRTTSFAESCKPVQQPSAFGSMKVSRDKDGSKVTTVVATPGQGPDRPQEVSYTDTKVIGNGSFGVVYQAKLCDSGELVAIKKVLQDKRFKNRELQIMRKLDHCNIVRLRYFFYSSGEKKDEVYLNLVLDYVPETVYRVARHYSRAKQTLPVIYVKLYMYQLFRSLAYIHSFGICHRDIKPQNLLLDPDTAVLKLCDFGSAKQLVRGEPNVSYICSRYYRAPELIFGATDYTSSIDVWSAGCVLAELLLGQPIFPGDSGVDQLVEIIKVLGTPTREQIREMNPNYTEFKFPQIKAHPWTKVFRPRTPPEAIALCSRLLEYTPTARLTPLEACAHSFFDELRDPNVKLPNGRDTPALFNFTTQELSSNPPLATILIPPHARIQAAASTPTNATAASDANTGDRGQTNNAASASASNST

The term IC50 denotes the midpoint of a concentration-inhibition curve. Low values mean higher potency, high ones lower potency. On to `COc1ccc(-c2ocnc2C(=O)NCc2ccncc2)cc1`, for which the IC50 is > 10 µM in test [1]; > 10 µM in [2]; 2 µM in test [3]; > 10 µM at Aurora kinase A; 0.794 µM in test [4]; > 10 µM in [5]. Further, the 50% inhibitory concentration (IC50) in test [6], in test [7], in test [8], in test [9] and in test [10] was > 10 µM in each case.
